What all share (type): functional
Assay [1] has as its system Escherichia coli. Nature of the assay: Antimicrobial activity against Escherichia coli BL21(DE3) by agar-dilution technique. In outline: (§1)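 MICs by agar dilution on Mueller-Hinton agar following CLSI recommendations. E. coli DH10B clone carries EcoRI-restricted B. clausii NR DNA in pJIM2246. BL21(DE3) carries blaBCL-1 in pET9a.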
Assay [2] deals with Shouchella clausii. Nature of the assay: Antimicrobial activity against Bacillus clausii NR expressing beta-lactamase BCL1 by agar-dilution technique.
The test system of assay [3] is Shouchella clausii. Put plainly: Antimicrobial activity against Bacillus clausii ATCC 21537 by agar-dilution technique.
In assay [4] the test system is Escherichia coli. Put plainly: Antimicrobial activity against Escherichia coli DH10B by agar-dilution technique. As to conditions: K-12 substr. DH10B. Put shortly: as §1
Assay [5] deals with Shouchella clausii. Nature of the assay: Antimicrobial activity against Bacillus clausii NR expressing beta-lactamase BCL1 by agar-dilution technique in presence of beta-lactamase inhibitor clavulanic acid. Put shortly:
as §1

Assay [6] relates to Shouchella clausii. Nature of the assay: Antimicrobial activity against Bacillus clausii ATCC 21537 by agar-dilution technique in presence of beta-lactamase inhibitor clavulanic acid. In outline: as §1
The subject of assay [7] is Escherichia coli. Put plainly: Antimicrobial activity against Escherichia coli DH10B carrying pJIM2246 expressing Bacillus clausii NR beta-lactamase BCL1 by agar-dilution technique in presence of beta-lactamase inhibitor clavulanic acid. As to conditions: K-12 substr. DH10B. Put shortly: as §1
Assay [8] has as its system Escherichia coli. Nature of the assay: Antimicrobial activity against Escherichia coli DH10B by agar-dilution technique in presence of beta-lactamase inhibitor clavulanic acid. As to conditions: K-12 substr. DH10B. Put shortly: as §1
For assay [9], the system named is Escherichia coli. Nature of the assay: Antimicrobial activity against Escherichia coli BL21(DE3) carrying pET9a expressing Bacillus clausii beta-lactamase BCL1 by agar-dilution technique in presence of beta-lactamase inhibitor clavulanic acid. Put shortly: as §1
Assay [10] relates to Escherichia coli. Put plainly: Antimicrobial activity against Escherichia coli BL21(DE3) by agar-dilution technique in presence of beta-lactamase inhibitor clavulanic acid. Put shortly: as §1
For assay [11], the system named is Escherichia coli. Nature of the assay: Antimicrobial activity against Escherichia coli DH10B carrying pJIM2246 expressing Bacillus clausii NR beta-lactamase BCL1 by agar-dilution technique. As to conditions: K-12 substr. DH10B.
For assay [12], the system named is Escherichia coli. Nature of the assay: Antimicrobial activity against Escherichia coli BL21(DE3) carrying pET9a expressing Bacillus clausii beta-lactamase BCL1 by agar-dilution technique.
In assay [13] the test system is Shouchella clausii. Nature of the assay: Antimicrobial activity against Bacillus clausii NR expressing beta-lactamase BCL1 by agar-dilution technique in presence of beta-lactamase inhibitor Tazobactam. Put shortly:
as §1

For assay [14], the system named is Shouchella clausii. Nature of the assay: Antimicrobial activity against Bacillus clausii ATCC 21537 by agar-dilution technique in presence of beta-lactamase inhibitor Tazobactam. Put shortly:
as §1

The test system of assay [15] is Escherichia coli. Put plainly: Antimicrobial activity against Escherichia coli DH10B carrying pJIM2246 expressing Bacillus clausii NR beta-lactamase BCL1 by agar-dilution technique in presence of beta-lactamase inhibitor Tazobactam. To be noted: K-12 substr. DH10B. Put shortly:
as §1

Assay [16] relates to Escherichia coli. Nature of the assay: Antimicrobial activity against Escherichia coli DH10B by agar-dilution technique in presence of beta-lactamase inhibitor Tazobactam. As to conditions: K-12 substr. DH10B. In outline: as §1
Assay [17] relates to Escherichia coli. Put plainly: Antimicrobial activity against Escherichia coli BL21(DE3) carrying pET9a expressing Bacillus clausii beta-lactamase BCL1 by agar-dilution technique in presence of beta-lactamase inhibitor Tazobactam. Put shortly: as §1
The test system of assay [18] is Escherichia coli. Nature of the assay: Antimicrobial activity against Escherichia coli BL21(DE3) by agar-dilution technique in presence of beta-lactamase inhibitor Tazobactam. In outline:
as §1

The structures appear in SMILES notation. In brackets after ≈: the same amount, converted by molar mass.

As for `CO/N=C(\C(=O)N[C@@H]1C(=O)N2C(C(=O)[O-])=C(C[N+]3(C)CCCC3)CS[C@H]12)c1csc(N)n1`, inhibition of growth in the assay with Escherichia coli [1] (MIC) required 0.06 µg/mL (≈ 0.125 µM).

On to `CC1(C)S[C@@H]2[C@H](NC(=O)[C@H](N)c3ccc(O)cc3)C(=O)N2[C@H]1C(=O)O` [AMOXICILLIN], for which the MIC in the assay with Shouchella clausii [2] is 0.5 µg/mL (≈ 1.37 µM); in the assay on Shouchella clausii [3], 1 µg/mL (≈ 2.74 µM); against Escherichia coli [4], 8 µg/mL (≈ 21.9 µM); in the assay with Escherichia coli [1], 1 µg/mL (≈ 2.74 µM); with Shouchella clausii [5] it was 0.12 µg/mL; in the assay on Shouchella clausii [6] (read-out: MIC), 120 µg/mL. The MIC with Escherichia coli [7] is 32 µg/mL; in the assay with Escherichia coli [8] it was 4 µg/mL; in the assay on Escherichia coli [9], 2 µg/mL; with Escherichia coli [10], 1 µg/mL.

`CO/N=C(\C(=O)N[C@@H]1C(=O)N2C(C(=O)O)=C(COC(C)=O)CS[C@H]12)c1csc(N)n1` [CEFOTAXIME]: the MIC in the assay on Shouchella clausii [2] amounted to 16 µg/mL (≈ 35.1 µM); with Shouchella clausii [3], 16 µg/mL (≈ 35.1 µM); against Escherichia coli [11] it was 0.12 µg/mL (≈ 0.263 µM); in the assay on Escherichia coli [4] it was 0.06 µg/mL (≈ 0.132 µM); in the assay with Escherichia coli [12], 0.06 µg/mL (≈ 0.132 µM); with Escherichia coli [1] it was 0.06 µg/mL (≈ 0.132 µM). Besides, the MIC with Shouchella clausii [5] came out at 16 µg/mL; in the assay on Shouchella clausii [6] it was 16 µg/mL; with Escherichia coli [7], 0.06 µg/mL; with Escherichia coli [8], 0.06 µg/mL; in the assay on Escherichia coli [9], 0.06 µg/mL; in the assay on Escherichia coli [10] it was 0.06 µg/mL.

As to `CO[C@@]1(NC(=O)Cc2cccs2)C(=O)N2C(C(=O)O)=C(COC(N)=O)CS[C@@H]21` [CEFOXITIN], the MIC against Shouchella clausii [2] is 32 µg/mL (≈ 74.9 µM); against Shouchella clausii [3], 16 µg/mL (≈ 37.4 µM); against Escherichia coli [11], 16 µg/mL (≈ 37.4 µM); in the assay on Escherichia coli [4] it was 8 µg/mL (≈ 18.7 µM); in the assay on Escherichia coli [12], 2 µg/mL (≈ 4.68 µM); in the assay with Escherichia coli [1] it was 0.5 µg/mL (≈ 1.17 µM).

Take `CO/N=C(\C(=O)N[C@@H]1C(=O)N2C(C(=O)[O-])=C(C[n+]3cccc4c3CCC4)CS[C@H]12)c1csc(N)n1` [CEFPIROME]: the MIC in the assay with Escherichia coli [11] stood at 0.12 µg/mL (≈ 0.233 µM); against Escherichia coli [4], 0.06 µg/mL (≈ 0.117 µM); against Escherichia coli [12] it was 0.5 µg/mL (≈ 0.972 µM); with Escherichia coli [1], 0.06 µg/mL (≈ 0.117 µM); with Shouchella clausii [5], 8 µg/mL; in the assay with Shouchella clausii [6], 8 µg/mL. For the same compound, the MIC in the assay on Escherichia coli [7], in the assay with Escherichia coli [8], with Escherichia coli [9] and in the assay with Escherichia coli [10] was 0.06 µg/mL each time.

For `CC(C)(O/N=C(\C(=O)N[C@@H]1C(=O)N2C(C(=O)[O-])=C(C[n+]3ccccc3)CS[C@H]12)c1csc(N)n1)C(=O)O` [CEFTAZIDIME], the MIC in the assay on Escherichia coli [11] worked out at 0.5 µg/mL (≈ 0.915 µM); with Escherichia coli [4], 0.12 µg/mL (≈ 0.22 µM); with Escherichia coli [12], 0.12 µg/mL (≈ 0.22 µM); in the assay with Escherichia coli [1], 0.06 µg/mL (≈ 0.11 µM); with Escherichia coli [7], 0.5 µg/mL; in the assay with Escherichia coli [8], 0.12 µg/mL. The MIC in the assay on Escherichia coli [9] and in the assay with Escherichia coli [10] was 0.06 µg/mL throughout.

For the compound `CO/N=C(\C(=O)N[C@@H]1C(=O)N2C(C(=O)O)=C(CSc3nc(=O)c(O)nn3C)CS[C@H]12)c1csc(N)n1` [CEFTRIAXONE], the MIC with Escherichia coli [11], with Escherichia coli [4], in the assay with Escherichia coli [12] and in the assay with Escherichia coli [1] was 0.06 µg/mL (≈ 0.108 µM) each time.

In the case of `CO/N=C(\C(=O)N[C@@H]1C(=O)N2C(C(=O)O)=C(COC(N)=O)CS[C@H]12)c1ccco1` [CEFUROXIME], the MIC in the assay on Escherichia coli [11] is 16 µg/mL (≈ 37.7 µM); against Escherichia coli [4], 8 µg/mL (≈ 18.9 µM); against Escherichia coli [12], 2 µg/mL (≈ 4.71 µM); in the assay with Escherichia coli [1], 0.5 µg/mL (≈ 1.18 µM).

`O=C(Cc1cccs1)N[C@@H]1C(=O)N2C(C(=O)[O-])=C(C[n+]3ccccc3)CS[C@H]12` [CEPHALORIDINE]: the MIC against Escherichia coli [11] is 0.12 µg/mL (≈ 0.289 µM); with Escherichia coli [4], 0.12 µg/mL (≈ 0.289 µM); in the assay with Escherichia coli [12] it was 0.06 µg/mL (≈ 0.144 µM); against Escherichia coli [1], 0.06 µg/mL (≈ 0.144 µM).

As for `CC(=O)OCC1=C(C(=O)O)N2C(=O)[C@@H](NC(=O)Cc3cccs3)[C@H]2SC1` [CEPHALOTHIN], the MIC against Shouchella clausii [2] was 8 µg/mL (≈ 20.2 µM); against Shouchella clausii [3], 8 µg/mL (≈ 20.2 µM); with Escherichia coli [11] it was 64 µg/mL (≈ 161 µM); against Escherichia coli [4] it was 4 µg/mL (≈ 10.1 µM); against Escherichia coli [12] it was 16 µg/mL (≈ 40.4 µM); in the assay on Escherichia coli [1], 1 µg/mL (≈ 2.52 µM).

Turning to `C[C@@H](O)[C@H]1C(=O)N2C(C(=O)O)=C(SCCNC=N)C[C@H]12` [IMIPENEM ANHYDROUS], the MIC in the assay with Shouchella clausii [2] was 0.25 µg/mL (≈ 0.835 µM).

For the compound `CO[C@@]1(NC(=O)C(C(=O)O)c2ccc(O)cc2)C(=O)N2C(C(=O)O)=C(CSc3nnnn3C)CO[C@@H]21` (some centres not stated) [MOXALACTAM], the MIC is 64 µg/mL (≈ 123 µM) in the assay on Shouchella clausii [2]; 0.25 µg/mL (≈ 0.48 µM) with Shouchella clausii [3]; 0.25 µg/mL (≈ 0.48 µM) against Escherichia coli [11]; 0.25 µg/mL (≈ 0.48 µM) in the assay on Escherichia coli [4]; 0.25 µg/mL (≈ 0.48 µM) in the assay on Escherichia coli [12]; 0.25 µg/mL (≈ 0.48 µM) in the assay with Escherichia coli [1].

`CC1(C)S[C@@H]2[C@H](NC(=O)Cc3ccccc3)C(=O)N2[C@H]1C(=O)O` [PENICILLIN G]: the MIC against Shouchella clausii [2] came to 0.5 µg/mL (≈ 1.5 µM); against Shouchella clausii [3], 0.5 µg/mL (≈ 1.5 µM); against Escherichia coli [4] it was 32 µg/mL (≈ 95.7 µM); against Escherichia coli [1] it was 2 µg/mL (≈ 5.98 µM).

For the compound `CCN1CCN(C(=O)N[C@@H](C(=O)N[C@@H]2C(=O)N3[C@@H]2SC(C)(C)[C@@H]3C(=O)O)c2ccccc2)C(=O)C1=O` [PIPERACILLIN], the MIC turned out to be 16 µg/mL (≈ 30.9 µM) against Shouchella clausii [2]; 16 µg/mL (≈ 30.9 µM) against Shouchella clausii [3]; 8 µg/mL (≈ 15.5 µM) in the assay on Escherichia coli [11]; 4 µg/mL (≈ 7.73 µM) in the assay with Escherichia coli [4]; 32 µg/mL (≈ 61.8 µM) against Escherichia coli [12]; 1 µg/mL (≈ 1.93 µM) in the assay with Escherichia coli [1]. The MIC was 8 µg/mL with Shouchella clausii [13]; 8 µg/mL in the assay on Shouchella clausii [14]; 2 µg/mL with Escherichia coli [15]; 4 µg/mL with Escherichia coli [16]; 0.5 µg/mL in the assay on Escherichia coli [17]; 0.5 µg/mL in the assay on Escherichia coli [18].

Regarding `CC1(C)S[C@@H]2[C@H](NC(=O)[C@H](C(=O)O)c3ccsc3)C(=O)N2[C@H]1C(=O)O` [TICARCILLIN], the MIC amounted to 8 µg/mL (≈ 20.8 µM) against Shouchella clausii [2], 8 µg/mL (≈ 20.8 µM) in the assay with Shouchella clausii [3], 8 µg/mL (≈ 20.8 µM) in the assay on Escherichia coli [4] and 1 µg/mL (≈ 2.6 µM) against Escherichia coli [1].

The MIC is the least concentration at which growth counts as inhibited.

Values taken from ChEMBL document CHEMBL1137660, “Molecular and biochemical characterization of the chromosome-encoded class A beta-lactamase BCL-1 from Bacillus clausii” (Antimicrob Agents Chemother, 2007).
